Screening data deposited in PubChem BioAssay by several laboratories.
VIM-2 inh = blocks Pseudomonas aeruginosa VIM-2 metallo-beta-lactamase; purified VIM-2, nitrocefin hydrolysis, epi-absorbance fluorescence; AID 1527; inhibition, % at 5.6 µM; 290,000 compounds, 0.89% hits;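 active = inhibition above the mean of all tested compounds plus 3 SD, cutoff set per screening run, cut at about 7.5% in these data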;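 note: red hydrolysis product quenches plate fluorescence so inhibitors raise well fluorescence; 0% = enzyme with DMSO and 100% = DMSO without enzyme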
NS3 helicase inh = inhibitors of Hepatitis C virus NS3 helicase; 290,000 compounds, 0.56% hits; AID 1800; NS3 helicase DNA unwinding, Cy5 molecular beacon fluorescence; inhibition, % at 10.9 µM;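 active = inhibition above the mean of all tested compounds plus 3 SD, set per campaign, cut at about 35% in these data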;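 note: 0% = DMSO wells and 100% = thioflavine S control wells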
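System: NS3 helicase fragment of HCV / Schedule: 1 h at 25 °C / Control set: DMSO alone as 0% and 110 µM thioflavine S as 100% / Reagent: Cy5/quencher beacon DNA duplex and ATP to start / Technique: Cy5 fluorescence / Replication: singlicate / Evaluation: % inhibition of end-to-start signal ratio versus controls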
HCV core dimer = HCV core protein dimerization inhibition. inhibition, % at 5 µM. TR-FRET GST/Flag-core106 dimerization, 1536-well. 300,000 compounds, 0.33% hits;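 active = inhibition above the mean of all tested compounds plus 3 SD, set per screening campaign, cut at about 45% in these data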
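Material: GST/Flag-tagged HCV core106 proteins. Incubation: 4 h, 22.5 °C incubation. Read-out basis: inhibition (%) from 671 over 617 nm ratio. Measured by: TR-FRET, excitation 340 nm, emission 617 and 671 nm.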
UBC9 SUMO inh = inhibitors of human SUMOylation (UBC9) | HTRF SUMOylation assay, SAE1/SAE2 + UBC9, in vitro | inhibition, % at 35 µM | 290,000 compounds, 0.36% hits | AID 2006; in the data active = inhibition above about 50%, passing the limit was not always enough
Target sequence (P63279 whole entry, looked up): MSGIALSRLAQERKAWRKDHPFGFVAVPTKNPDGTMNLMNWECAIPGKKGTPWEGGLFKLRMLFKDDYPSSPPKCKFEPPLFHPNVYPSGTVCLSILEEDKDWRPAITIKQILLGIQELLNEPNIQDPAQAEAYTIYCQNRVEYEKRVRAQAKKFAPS
IMP-1 inhibitor = blocks Pseudomonas aeruginosa IMP-1 metallo-beta-lactamase. purified IMP-1, nitrocefin hydrolysis, epi-absorbance fluorescence. inhibition, % at 5.6 µM. 290,000 compounds, 0.45% hits;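 active = inhibition above the mean plus 3 SD of all compounds in the same screening run, cut at about 4.5% in these data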;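 note: 0% = IMP-1 with DMSO and 100% = DMSO wells lacking enzyme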
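Test system: recombinant IMP-1 enzyme, purified / Medium: HEPES buffer pH 7.1 with ZnSO4 and Brij 35 / Doses: single dose, 5.6 µM / Times: 25 °C, 15 min preincubation, 25 min reaction / Detection: Epi-absorbance via hydrolysed-nitrocefin quenching of white-plate fluorescence, 480/530 nm, EDTA stop / Evaluation: percent inhibition from optical density relative to buffer-blank wells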
PHOSPHO1 block = PHOSPHO1 (human) inhibition; Q8TCT1; recombinant PHOSPHO1, absorbance phosphatase assay; inhibition, % at 13.3 µM; 290,000 compounds, 1.1% hits; in the data active = inhibition above about 60%
Target sequence (Q8TCT1 whole entry, looked up): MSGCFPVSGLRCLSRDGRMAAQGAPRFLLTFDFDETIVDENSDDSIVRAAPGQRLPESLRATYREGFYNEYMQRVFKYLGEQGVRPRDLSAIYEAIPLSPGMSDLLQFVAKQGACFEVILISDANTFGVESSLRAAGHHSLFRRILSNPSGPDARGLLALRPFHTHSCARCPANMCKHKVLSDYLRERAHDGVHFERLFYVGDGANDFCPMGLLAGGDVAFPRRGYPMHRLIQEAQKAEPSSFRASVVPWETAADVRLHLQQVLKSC
* hit, by the source's call; x = no result given. This is a sample that favours compounds with a hit; in the whole collection about 3.1% have one here.

SMILES	VIM-2 inh	NS3 helicase inh	HCV core dimer	UBC9 SUMO inh	IMP-1 inhibitor	PHOSPHO1 block
Cc1cc(C(=O)CSc2nnc(N)s2)c(C)n1C1CC1	x	x	9.9	x	x	x
Cc1ccccc1NC(=S)C1=C(O)c2sccc2N(C)S1(=O)=O	-3.8	4.4	2.8	21.6	-2.5	92.1*
COc1ccc(NC(=O)CSc2nc(N)c(C(=O)Nc3ccc(N(C)C)cc3)s2)cc1	-3.5	-9.0	-4.1	20.0	-1.0	66.2*
CC1CCCC(C)N1c1ccc(S(=O)(=O)N2CCOCC2)cc1Cl (stereo unspecified)	-2.3	-12.3	-6.3	-14.2	-4.6	18.4
CCN(CC(=O)Nc1c(F)cccc1F)C(=O)C1Cc2ccccc2CN1S(=O)(=O)CC (stereo unspecified)	x	x	2.9	x	x	x
Cc1ccc(N2C(=O)c3ccc(C(=O)N4CCN(Cc5ccccc5)CC4)cc3C2=O)cc1	0.1	-10.9	1.7	-2.3	-2.2	37.0
COC(=O)CSC1=C(C#N)C(c2ccc3c(c2)OCO3)C2=C(CCCC2=O)N1 (stereo unspecified)	-3.0	1.9	1.4	9.4	-4.7	66.4*
COc1cc(CN2CC(=O)N(c3cc(Cl)ccc3C)C2=S)cc(OC)c1OC	-0.7	-23.8	2.6	0.4	-2.0	24.8
Cc1cc(C)c2nc(NNC(=O)c3ccc(S(=O)(=O)N4CCc5ccccc5C4)cc3)sc2c1	-5.2	-1.8	51.8*	-26.1	-4.1	-6.1
CCOc1c(Cl)cc(C(=O)Nc2ccccc2-c2ccccc2)cc1Cl	-1.9	2.4	9.5	-14.5	-1.4	41.9
Cc1nnc(SCCOc2ccccc2)s1	-1.9	1.5	-6.9	5.9	-1.7	38.5
COc1ccc(NC(=S)NCCCCCC(=O)C[N+](=O)[O-])cc1	0.2	-8.1	32.0	-14.2	0.0	77.2*
COc1ccc(C(=O)c2c3ccc(C(F)(F)F)cc3[n+]([O-])n2CCCN)cc1	x	x	-7.0	x	x	x
O=S(=O)(NCCC1=CCCCC1)c1ccc(OC(F)(F)F)cc1	x	x	3.8	x	x	x
O=C1Nc2ccccc2S/C1=C/Nc1cccc(Cl)c1	7.8*	3.6	-24.3	9.7	-1.9	25.8
O=c1[nH]c2ccccc2n1Cc1ccccc1	-2.8	0.8	2.4	6.5	-2.5	38.3
c1ccc(-c2nc3nonc3nc2-c2ccccc2)cc1	-2.6	10.9	-3.6	15.6	-1.8	67.4*
CCCN(CC(=O)Nc1ccccc1OC)Cc1c(O)ccc2ccccc12	-3.7	-8.0	4.0	-7.4	-2.2	27.0
O=C(c1ccco1)N1CCN(Cc2cc(=O)c(OCc3ccccc3F)co2)CC1	x	x	-0.1	x	x	x
CSc1nc(N(CCO)CCO)c2sc3nc(-c4ccco4)c4c(c3c2n1)CCC4	1.4	32.2	x	62.0*	12.4*	78.7*
C[C@H]1CN(CCc2ccccc2)C(=O)[C@@H]1CC(=O)NCc1ccccc1	0.0	-4.8	-7.1	-5.5	1.4	-52.4
COc1ccc(CCN2C(=O)CC(Cc3ccccc3)C2=O)cc1OC (stereo unspecified)	-1.5	-4.2	1.2	6.0	-2.5	27.3
Cc1cccc(N=C2Sc3nc4c(C)c(C)ccc4cc3CN2CCN2CCOCC2)c1	-1.8	-61.9	-8.3	-8.4	-1.8	81.3*
CCOc1ccc2c(c1)[nH]c(=S)n2C	-1.9	3.7	-5.4	13.9	-3.7	79.0*
Nn1c(SCc2cc([N+](=O)[O-])cc3c2OCOC3)nnc1-c1cccnc1	-0.2	-3.8	10.2	-0.8	-2.3	-78.2
SMILES	VIM-2 inh	NS3 helicase inh	HCV core dimer	UBC9 SUMO inh	IMP-1 inhibitor	PHOSPHO1 block
CCCCn1c(SCC(=O)NC(C)CC)nc2ccc(N3CCOCC3)cc2c1=O (stereo unspecified)	-4.7	7.4	1.0	32.7	-4.3	60.5*
CCOc1ccc(N2C(=O)CS/C2=C(\C(Cl)=C(Cl)Cl)[N+](=O)[O-])cc1	-0.3	17.9	7.2	27.9	-2.7	86.5*
Cc1nc2c3ccccc3nc(NNC(=O)CCC(=O)NCCN3CCN(c4ccccc4)CC3)n2n1	-5.5	7.9	-0.4	-3.2	-3.4	19.9
CCc1cccc(NS(=O)(=O)c2ccc3c(c2)oc(=O)n3C)c1	1.9	-1.4	1.6	26.7	-1.1	67.5*
Cc1onc(-c2ccccc2Cl)c1C(=O)NC(=S)NCC(=O)c1ccccc1	-3.2	2.0	19.9	-5.0	-1.8	62.9*
C#CCOCCOCCOCCNc1nc(N2CCN(C(=O)[C@H]([C@@H](C)CC)n3cc([C@@H](N)CO)nn3)CC2)nc(N2CCN(C(=O)[C@H](Cc3cc4ccccc4[nH]3)n3cc([C@@H](N)C(C)CC)nn3)CC2)n1 (stereo partly specified)	-4.2	-51.0	-33.5	-3.7	7.0*	27.7
O=C(COc1ccc(S(=O)(=O)N2CCOCC2)cc1)Nc1ccccc1Cl	-3.3	-1.2	2.7	3.1	-2.7	3.0
COc1ccc(OC)c(-n2c(-c3cnccn3)n[nH]c2=S)c1	-2.2	-4.2	2.5	25.0	-4.6	84.3*
COc1cccc(C2=NOC(C(=O)NCc3ccccn3)C2)c1 (stereo unspecified)	-3.0	6.8	0.1	22.4	-3.1	60.5*
CCCNc1nc2nc3ccccn3c(=O)c2cc1C(=O)NCCN1CCOCC1	2.8	7.4	5.5	18.1	-2.5	49.2
COc1ccccc1NC(=O)C1=C(C)NC(=O)NC1c1cccc(OC)c1OC (stereo unspecified)	-3.0	-9.3	-6.3	-8.0	-3.1	4.7
O=C(CCNC(=O)c1ccc([N+](=O)[O-])cc1)Nc1ccc(F)cc1F	0.6	1.6	1.8	19.6	1.8	38.1
N=c1c(C(=O)NC2CCCC2)cc2c(=O)n3ccccc3nc2n1Cc1ccccc1	7.9*	-5.8	6.3	27.8	-0.5	19.9
CC1CCN(C(=O)CSc2nncn2-c2ccccn2)CC1	-1.5	-4.0	-5.1	7.8	2.1	73.8*
CC(=O)c1ccc(-n2c(C)c(C(C)=O)c3cc(O)ccc32)cc1	10.1*	-4.9	-0.5	3.2	-1.5	33.0
O=C(NCCSCc1ccco1)Nc1ccccc1	0.1	0.9	13.4	18.0	-1.8	73.5*
CC(C1CC2CCC1C2)n1c(-c2ccco2)n[nH]c1=S (stereo unspecified)	5.9	10.1	-0.2	7.8	-0.2	-9.0
COCC(=O)N1CCC(n2nccc2NC(=O)c2ccccc2OC)CC1	-3.0	6.2	-7.7	4.4	-2.7	13.7
Cc1ccc2occ(/C=N/NC(=O)c3ccc(Cl)cc3)c(=O)c2c1	-4.0	26.4	-1.9	6.7	0.0	23.8
Cc1cc(C)n(Cc2ccc(C(=O)O)cc2)n1	-2.6	-2.2	-3.3	13.5	-1.3	8.2
Cc1ccc(NCC(=O)c2ccc(C)cc2)cc1	6.4	-8.3	3.8	17.5	35.6*	9.2
Cc1cc(-c2n[nH]c(=S)n2Cc2ccccc2)cs1	7.9*	-0.9	1.5	11.4	-0.2	-5.0
O=C(NCC(=O)N(c1ccccc1)C(C(=O)NC1CCCCC1)c1cccnc1)c1cccs1 (stereo unspecified)	-1.9	6.3	-0.1	2.8	-2.0	63.2*
Cc1cc(C)c2cc(C(c3nnnn3C3CCCC3)N3CCOCC3)c(=O)[nH]c2c1 (stereo unspecified)	-2.5	-2.1	2.6	29.7	-1.0	102.7*
O=C(CN1C(=O)/C(=C/c2ccccc2Cl)SC1=S)NC1C=CS(=O)(=O)C1 (stereo unspecified)	-3.0	-18.3	6.7	x	12.0*	75.4*
O=C1CCCN1CCCNc1ncnc2c1[nH]c1ccc(Cl)cc12	3.0	-16.6	-2.2	4.5	3.6	2.9
